pIC50: −log10 of the molar value. Bounds are passed on as bounds.

Mitogen-activated protein kinase 10, sequence (P49187 whole entry): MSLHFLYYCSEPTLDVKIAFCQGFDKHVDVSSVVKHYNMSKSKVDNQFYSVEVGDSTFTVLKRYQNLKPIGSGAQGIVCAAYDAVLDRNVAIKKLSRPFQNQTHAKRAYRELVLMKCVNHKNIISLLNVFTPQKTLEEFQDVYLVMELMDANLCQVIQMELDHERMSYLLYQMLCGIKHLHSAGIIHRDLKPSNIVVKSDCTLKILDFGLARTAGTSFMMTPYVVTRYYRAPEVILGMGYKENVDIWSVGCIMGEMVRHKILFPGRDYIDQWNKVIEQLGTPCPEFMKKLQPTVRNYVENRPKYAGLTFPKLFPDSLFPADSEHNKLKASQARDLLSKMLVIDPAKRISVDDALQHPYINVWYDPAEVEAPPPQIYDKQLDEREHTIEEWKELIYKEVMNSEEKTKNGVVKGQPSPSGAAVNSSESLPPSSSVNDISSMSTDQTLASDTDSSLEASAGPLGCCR

The assay concerns the target Mitogen-activated protein kinase 10 (Rattus norvegicus, UniProt P49187). Nature of the assay: Inhibition of rat c-Jun N-terminal kinase 3. The essentials: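 GST-JNK3 was preactivated overnight at room temperature with GST-JNKK2 and ATP-γ-S, then dialysed. The enzyme (0.5 µg) was incubated with biotinylated GST-c-Jun (1 µg) and 2 µM ³³P-γ-ATP in 50 mM Tris-HCl pH 8.0, 10 mM MgCl₂, 1 mM DTT and 100 µM NaVO₄ for 120 min at room temperature. Reaction stopped with EDTA; phosphorylation detected by streptavidin SPA beads and scintillation counting. Values from triplicates.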
The term pIC50 denotes the IC50 on a negative log10 scale, so that one unit is a factor of ten. Compound `N#CC(c1ccnc(NCCc2ccc(N)cc2)n1)c1nc2ccccc2s1` (stereo not drawn) [{2-[2-(4-Amino-phenyl)-ethylamino]-pyrimidin-4-yl}-[3H-benzothiazol-(2Z)-ylidene]-acetonitrile] gave a pIC50 of 7.10.

Regarding `CCOC(=O)C(c1ccnc(Cl)n1)c1nc2ccccc2s1` (stereo not drawn) [[3H-Benzothiazol-(2Z)-ylidene]-(2-chloro-pyrimidin-4-yl)-acetic acid ethyl ester], the pIC50 is below 5.30.

`CCCNc1nccc(C(C#N)c2nc3ccccc3s2)n1` (stereo not drawn) [[3H-Benzothiazol-(2Z)-ylidene]-(2-propylamino-pyrimidin-4-yl)-acetonitrile] gave a pIC50 below 5.30.

In the case of `N#CC(c1ccncn1)c1nc2ccccc2s1` (stereo not drawn) [(2Z)-1,3-benzothiazol-2(3H)-ylidene(pyrimidin-4-yl)acetonitrile], the negative-log IC50 (pIC50) is below 5.30.

With `N#CC(c1ccnc(NCCc2ccc(Cl)c(Cl)c2)n1)c1nc2ccccc2s1` (stereo not drawn) [[3H-Benzothiazol-(2Z)-ylidene]-{2-[2-(3,4-dichloro-phenyl)-ethylamino]-pyrimidin-4-yl}-acetonitrile], the pIC50 is below 5.30.

`N#CC(c1ccnc(NCCc2ccccn2)n1)c1nc2ccccc2s1` (stereo not drawn) [[3H-Benzothiazol-(2Z)-ylidene]-[2-(2-pyridin-2-yl-ethylamino)-pyrimidin-4-yl]-acetonitrile] gave a negative logarithm of the IC50 (pIC50) of 6.60.

In turn, `N#CC(c1ccnc(Cl)n1)c1nc2ccccc2s1` (stereo not drawn) [(2Z)-1,3-benzothiazol-2(3H)-ylidene(2-chloropyrimidin-4-yl)acetonitrile] gave a pIC50 of 6.60.

For the compound `CCCN(CCC)c1nccc(C(C#N)c2nc3ccccc3s2)n1` (stereo not drawn) [[3H-Benzothiazol-(2Z)-ylidene]-(2-dipropylamino-pyrimidin-4-yl)-acetonitrile], the pIC50 was below 5.30.

For `N#CC(c1ccnc(NCCc2ccc(Br)cc2)n1)c1nc2ccccc2s1` (stereo not drawn) [[3H-Benzothiazol-(2Z)-ylidene]-{2-[2-(4-bromo-phenyl)-ethylamino]-pyrimidin-4-yl}-acetonitrile], the negative logarithm of the IC50 (pIC50) is below 5.30.

As to `N#CC(c1ccnc(NCCc2ccc(F)cc2)n1)c1nc2ccccc2s1` (stereo not drawn) [[3H-Benzothiazol-(2Z)-ylidene]-{2-[2-(4-fluoro-phenyl)-ethylamino]-pyrimidin-4-yl}-acetonitrile], the pIC50 is below 5.30.

In turn, `Cc1ccc(CCNc2nccc(C(C#N)c3nc4ccccc4s3)n2)cc1` (stereo not drawn) [[3H-Benzothiazol-(2Z)-ylidene]-[2-(2-p-tolyl-ethylamino)-pyrimidin-4-yl]-acetonitrile] gave a negative-log IC50 (pIC50) below 5.30.

As to `N#CC(c1ccnc(NCCc2cccc(Cl)c2)n1)c1nc2ccccc2s1` (stereo not drawn) [[3H-Benzothiazol-(2Z)-ylidene]-{2-[2-(3-chloro-phenyl)-ethylamino]-pyrimidin-4-yl}-acetonitrile], the negative logarithm of the IC50 (pIC50) was below 5.30.

`N#CC(c1ccnc(NCc2nnn[nH]2)n1)c1nc2ccccc2s1` (stereo not drawn) [[3H-Benzothiazol-(2Z)-ylidene]-{2-[(1H-tetrazol-5-ylmethyl)-amino]-pyrimidin-4-yl}-acetonitrile] showed a negative logarithm of the IC50 (pIC50) below 5.30.

For `N#CC(c1ccnc(NCCc2ccccc2)n1)c1nc2ccccc2s1` (stereo not drawn) [[3H-Benzothiazol-(2Z)-ylidene]-(2-phenethylamino-pyrimidin-4-yl)-acetonitrile], the negative-log IC50 (pIC50) was below 5.30.

`N#CC(c1ccnc(NCCc2c[nH]cn2)n1)c1nc2ccccc2s1` (stereo not drawn) gave a negative logarithm of the IC50 (pIC50) of 7.10.

With `N#CC(c1nc2ccccc2[nH]1)c1nc(Cl)ncc1Br` (stereo not drawn) [(5-Bromo-2-chloro-pyrimidin-4-yl)-(1,3-dihydro-benzoimidazol-2-ylidene)-acetonitrile], the pIC50 was below 5.30.

For `Cc1cc(C(C#N)c2nc3ccccc3s2)nc(Cl)n1` (stereo not drawn) [(2Z)-1,3-benzothiazol-2(3H)-ylidene(2-chloro-6-methylpyrimidin-4-yl)acetonitrile], the pIC50 is below 5.30.

`N#CC(c1cccc(Cl)n1)c1nc2ccccc2s1` (stereo not drawn) [(2Z)-1,3-benzothiazol-2(3H)-ylidene(6-chloropyridin-2-yl)acetonitrile] had a pIC50 below 5.30.

The values above are taken from BindingDB's records for doi:10.1021/jm0310986 (Serono Pharmaceutical Research Institute, 2005).
